The source made the active and inactive calls. No cut-off for these calls is given here.

Assay type in all cases: functional
Assay [1] can be described thus: (§1) Growth inhibition of human HL-60(TB) cells at 10 uM after 48 hrs by SRB method. The conditions noted are these: HL-60, 48 h, read-out: GI. Summed up: (§2)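 NCI single-dose primary screen at 10^-5 M, 48 h exposure. Cells grown in RPMI 1640 with 5% FBS and 2 mM L-glutamine. Suspension cells fixed in situ with TCA (final 16%), stained with SRB, absorbance read at 515 nm. Percent growth inhibition calculated against time-zero and untreated control plates.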
Background: The SRB assay estimates cell density from bound dye.

A short description of assay [2]: (§3) Growth inhibition of human BT549 cells at 10 uM after 48 hrs by SRB method. The conditions noted are these: BT-549, 48 h, read-out: GI. An outline of the steps: (§4)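 NCI 56-line primary screen at a single 10^-5 M concentration. Cells grown in RPMI 1640 with 5% FBS and 2 mM L-glutamine, plated at 5000–40,000 cells/well, then preincubated for 24 h. Exposure was 48 h at 37 °C and 5% CO2. Adherent cells were fixed with cold TCA at 10% final, suspension cells at 16%. Staining used 0.4% SRB, read at 515 nm. Results are % growth inhibition relative to control.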

Assay [3] is described as follows: (§5) Growth inhibition of human […] cells at 10 uM after 48 hrs by SRB method. The conditions noted are these: read-out: GI. Summed up: as §4
The subject of a further assay is HL-60(TB). Described as §1. Summed up:
as §2

A further assay deals with BT-549. The assay is described as §3. An outline of the steps: as §4
The subject of a further assay is RPMI8266. Described as §5. Summed up:
as §4

Turning to `Cc1nc(NC(=O)CN2CCN(c3nnc(-c4ccccc4)c4ccccc34)CC2)sc1C(=O)Nc1ccccc1`, the inhibition of growth at 10 µM was 83% in assay [1], 56% in assay [2] and 81% in assay [3].

As to `CCOC(=O)c1ccc(NC(=O)CN2CCN(c3nnc(-c4ccccc4)c4ccccc34)CC2)cc1`, the “growth inhibition (GI)” value in the assay with HL-60(TB), with BT-549 and in the assay on RPMI8266 was “Active” in each case.

Source of the values: ChEMBL document CHEMBL3751694, “1-Piperazinylphthalazines as potential VEGFR-2 inhibitors and anticancer agents: Synthesis and in vitro biological evaluation” (Eur J Med Chem, 2016).
